Measurements as given in ChEMBL document CHEMBL4513216, “Probing the Open Global Health Chemical Diversity Library for Multistage-Active Starting Points for Next-Generation Antimalarials” (ACS Infect Dis, 2020).

Assay: Toxicity liver stage against HepG2, at 10uM
Assay type: cell-based
Set-up: test concentration 10 uM, cell line HepG2-A16-CD81EGFP
Conditions: human, HepG2-A16-CD81EGFP cells; read-out: INHIBITION
In short: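 Uninfected HepG2-A16-CD81EGFP cells, 3 × 10^3 per well, 1536-well, plated on prespotted compound at 10 μM final, parasite-free screening media added to match infected plates; puromycin 10 μM positive, DMSO 0.5% negative; run in parallel with 48 h PbLuc assay at 37 °C, 5% CO2; viability by CellTiter-Glo luminescence, normalized to controls.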

SMILES | cytotoxicity at 10 µM
COc1cc(NC(=O)N2CCCC2c2ccco2)cc(OC)c1 (configuration not stated) | 4.65%
COc1ccc2c(ccn2CCC(=O)N[C@H](C(=O)O)C(C)C)c1 | 5.98%
COC(=O)CNC(=O)c1nc(Br)sc1C(C)C | -172%
COc1ccc(C)cc1NC(=O)Nc1cnc(N2CCCC2)nc1 | 6.62%
O=C(c1ccccn1)N1CCC(S(=O)(=O)c2ccccc2)C1 (configuration not stated) | 3.26%
CN(C)C(=O)N1CC2(CCOCC2)c2cc(NC(=O)CCO)ccc21 | -6.13%
C[C@@H]1C[C@H]2CN(C(=O)c3cccc4c3OCCO4)C[C@H]2O1 | -0.726%
Cc1noc(C)c1CN1CC[C@H]2OCC[C@@H](C(=O)N3CCCO3)[C@H]2C1 | 2%
Cc1csc([C@H]2C[C@@H]3CCN(C(=O)c4cnccn4)C[C@H]3O2)n1 | 1.07%
Cc1cccc(C)c1-n1nnnc1C1(NCc2ccco2)CCCC1 | 12.9%
O=C(O)c1cnc(N2CCCC2)nc1COc1ccc(F)cc1 | -1.14%
Cc1csc(C(Cc2cccs2)NCc2cc3c(cc2C)OCO3)n1 (configuration not stated) | -8.9%
CN(C)C(=O)C1(C)CN(Cc2cn(C)c3ccccc23)CCO1 (configuration not stated) | 1.78%
Cc1cccnc1CN1CCCCC1c1ccn2ccnc2n1 (configuration not stated) | 0.498%
CCc1nccn1-c1cncc(C2CCCN2Cc2ccccc2)n1 (configuration not stated) | -1.17%
CCCn1cc(CN2CCC(c3[nH]ncc3S(C)(=O)=O)C2)cn1 (configuration not stated) | 4.27%
c1ccc(-c2nc(CCNCc3cccnc3)co2)cc1 | -5.35%
CNC(=O)c1ccc(CN2CCN(C3=NCC(C)(C)S3)CC2)cc1 | 14.3%
Cc1oc(-c2ccco2)nc1CN1CCc2cncnc2C1 | 2.44%
Cc1c(Br)cccc1CSc1nnc(CO)n1C | -40.5%
CN(CCN1CCN(c2ccccc2)CC1)C(=O)Nc1ccccn1 | 6.37%

SMILES | cytotoxicity at 10 µM
CCn1cc(CN2CCCN(C(=O)C3(C#N)CCCCC3)CC2)cn1 | -53.5%
N#CC1(NC(=O)c2cc(Cl)ccc2OC(F)F)CCOCC1 | 7.48%
CNS(=O)(=O)Cc1cccc(CNc2ccc(Cl)cn2)c1 | -5.71%
N#Cc1ccc(N2CCC(OCCc3ccccc3)CC2)nc1 | -9.67%
Cc1cc(C)n(-c2cncc(NCCNC(=O)C3CCCC3)n2)n1 | 3.51%
FC(F)(F)C1CCCn2c(CNCc3ccco3)nnc21 (configuration not stated) | -9.5%
COCc1nc2n(n1)CCCC2Nc1nc(C(C)C)ns1 (configuration not stated) | 5.6%
Cc1nc(C2CCCN(C(=O)c3csc(C)n3)C2)no1 (configuration not stated) | 7.04%
CCc1nccn1C1CCCN(C(=O)c2ccc(N(C)C)nn2)C1 (configuration not stated) | 3.19%
Cc1ccc(CN(C(=O)NCCNC(=O)c2cccnc2)C(C)C)o1 | -6.06%
CCC(C)(C)NC(=O)CN(Cc1cccc(O)c1)C1CCC(O)CC1 (configuration not stated) | -2.22%
N#Cc1cc(Br)ccc1NC1CCN(CC(N)=O)CC1 | 5.23%
Cc1cnn(CC2CCCN2C(=O)c2sccc2C#N)c1 (configuration not stated) | 12.3%
CN1CCN(CC(=O)NCc2ccco2)Cc2ccccc21 | -3.81%
COc1ccc(OCCN(C)c2cc(C)nc(N)n2)cc1 | 49.5%
NC(=O)C(NC(=O)COC1CCCC1)c1ccccc1 (configuration not stated) | 3.25%
Cc1csc(N2CCN(Cc3nnsc3Cl)CC2C)n1 (configuration not stated) | -59.9%
CNC(=O)CN(C)C(=O)c1cc(Cl)c(I)cc1OC | 13.8%
Cc1ccc(N(C)C2CCCN(C(=O)Nc3ccc(F)cc3F)C2)cc1 (configuration not stated) | -8.19%
CN(C)C(=O)c1ccc(CNc2c(Cl)cccc2C#N)cc1 | -50.6%
Cc1ccc(=O)n(CC(=O)N2CCCC(c3nc(C)c(C)s3)C2)n1 (configuration not stated) | -3.06%

SMILES | cytotoxicity at 10 µM
CC(=O)N1CCO[C@@H]2CN(S(=O)(=O)c3ccc(F)cc3)CC[C@@H]2C1 | 13.7%
O=C(c1cnccn1)N1CCc2onc(CN3CCOCC3)c2C1 | 9.47%
Cn1c2c(ccc1=O)CC(NS(C)(=O)=O)CC2 (configuration not stated) | 3.99%
O=C1NCCN(CC2CC2)C12CCN(Cc1ccco1)CC2 | 2.55%
CNC(=O)Cc1cc2nccc(-c3c(OC)cccc3OC)n2n1 | -10.4%
CN(Cc1nncn1C)C(=O)c1cc(COc2ccccc2)[nH]n1 | 9.23%
Cc1nc2ccccn2c1CN1C[C@@H](CN(C)C)[C@@H](CO)C1 | 0.743%
CN1CCNC(=O)C1CC(=O)NCCc1cnn(-c2ccccc2)c1 (configuration not stated) | 2.53%
O=C(Cc1ccsc1)N1CCC(c2ccncc2)CC1 | 8.89%
CCCn1cnnc1CNC(=O)CC1C(=O)NCCN1C(C)C (configuration not stated) | 0.445%
CCc1nc(Cn2ccnc2-c2nccn2C)no1 | -42%
Cc1cc(-c2cc(S(=O)(=O)N3C[C@H](C4CC4)[C@@H](N)C3)c(C)s2)on1 | 3.37%
CCOCc1nc2c(c(N(C)Cc3snnc3C)n1)CCNCC2 | 10.7%
CCN(Cc1noc(CC(C)C)n1)Cc1cccc(F)c1O | -44%
COc1ccc(OC)c(-n2c(COC(C)C)n[nH]c2=O)c1 | 7.78%
O=C(COCC1CCCCO1)N1CCN(Cc2ccccc2F)C(=O)C1 (configuration not stated) | 3.15%
CC(C)N1CCOC(Cc2nn3c(Cc4ccccc4)nnc3s2)C1 (configuration not stated) | -6.53%
COc1ccc(N2CCC(N(C)C(C)C(=O)N(C)C)CC2)cc1 (configuration not stated) | 11%
Cc1cnn(CCNCC(=O)NCCOc2ccc(F)cc2)c1 | -4.45%
Cc1noc(C)c1S(=O)(=O)NC(=O)COc1ccc2c(c1)CCC2 | -3.07%
CCc1nccn1C1CCCN(C(=O)COCC(F)(F)F)C1 (configuration not stated) | -9.74%

SMILES | cytotoxicity at 10 µM
Cc1ccc(C(=O)N2CCC(Oc3cccc(C)c3C)CC2)c(=O)[nH]1 | -6.48%
CC(C)NC(=O)CN1CCC(c2cccc(F)c2)C1 (configuration not stated) | 0.103%
Cc1cc(NC(=O)NCC(c2ccc(C)o2)N2CCOCC2)n(C)n1 (configuration not stated) | -32.5%
c1ccc(-c2noc(CCCN3CCCC3Cn3cccn3)n2)cc1 (configuration not stated) | -13%
COc1cccc(COCC(=O)N2CCCC(c3ccn[nH]3)C2)c1 (configuration not stated) | -20.9%
COc1ccccc1CCN(C)C(=O)NC(C)c1nncn1C (configuration not stated) | -1.88%
O=C(c1csc(Br)c1)N1CCCC(n2ccnc2)C1 (configuration not stated) | 3.51%
CCc1ncc(CN(CCc2ccccc2)Cc2cccs2)cn1 | 2.44%
Cc1ccc([C@]2(O)CC[C@H]3CN(Cc4cc(C)c(O)c(C)c4)C[C@H]32)nc1 | -6.72%
c1csc(CN2CCn3c(Cn4cncn4)cnc3C2)n1 | -5.97%
Cc1nnc([C@@H]2C[C@H]3CN(C4CCC4)C[C@H]3O2)[nH]1 | 8.89%
O=C(c1cscn1)N1CCC2(CN(Cc3ccsc3)C2)C1 | 4.06%
Cn1cccc1C(=O)N1CCC2(CCCN2Cc2ccccc2)CC1 | 0.929%
CN1CC(=O)N(c2ccsc2)CC12CCN(C(=O)c1ccccc1)C2 (configuration not stated) | -0.516%
COc1ncccc1CN1CCC2(CCCN2S(C)(=O)=O)CC1 | 8.86%
O=C1[C@H]2CN(Cc3ccoc3)C[C@H]2CN1Cc1ccncc1 | -14.1%
Cc1noc(C)c1CN1CCn2cc(CNC(=O)C3CCC3)nc2C1 | 5.28%
CN(C)C(=O)CC1CC2(CCN(Cc3cccs3)CC2)c2ccccc21 (configuration not stated) | -3.87%
Cc1nc(COCC2CN(C(=O)N(C)C)Cc3nccn3C2)cs1 (configuration not stated) | 4.48%
